# Data: ChEMBL document CHEMBL1154855 (Eur J Med Chem, 2010)
# Tests used:
# [1] = tested on: Vero; assay: (§1) Cytotoxicity against PIV 3 infected african green monkey Vero cells by trypan blue exclusion method; assay type: cell-based; details: chlorocebus sabaeus, vero
# Outline: (§2)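 Uninfected confluent cultures were run in parallel with the infected cultures. Medium was replaced by 1 ml maintenance medium with serial compound concentrations; cell controls received no compound. Cultures were incubated at 37 °C. After 2 and 7 days, compound was withdrawn and viability was determined by trypan blue exclusion.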
# [2] = tested on: Sindbis virus; assay: Antiviral activity against Sindbis virus infected in african green monkey Vero cells assessed as protection from virus-induced cytopathogenicity after 2 to 3 days by MTT assay; assay type: functional, organism-based
# [3] = tested on: HEL; assay: (§3) Cytotoxicity against Herpes simplex virus 2 G infected HEL cells by trypan blue exclusion method; assay type: cell-based; details: human, hel; outline: as §2
# [4] = tested on: Respiratory syncytial virus; assay: Antiviral activity against Respiratory syncytial virus infected in human HeLa cells assessed as protection from virus-induced cytopathogenicity after 4 days by MTT assay; assay type: functional, organism-based; details: 96 h
# [5] = tested on: HEL; assay: Cytotoxicity against acyclovir-sensitive Herpes simplex virus 1 KOS infected HEL cells by trypan blue exclusion method; assay type: cell-based; details: human; outline: as §2
# [6] = tested on: MDCK; assay: Cytotoxicity against Influenza A virus subtype H3N2 infected MDCK cells by trypan blue exclusion method; assay type: cell-based, Canis lupus familiaris; details: dog
# [7] = tested on: Vero; assay: (§4) Cytotoxicity against Punta Toro virus infected african green monkey Vero cells by trypan blue exclusion method; assay type: cell-based; details: chlorocebus sabaeus, vero; outline: as §2
# [8] = tested on: Vesicular stomatitis virus; assay: Antiviral activity against VSV infected in human HeLa cells assessed as protection from virus-induced cytopathogenicity after 1 to 2 days by MTT assay; assay type: functional, organism-based
# [9] = tested on: HeLa; assay: (§5) Cytotoxicity against Respiratory syncytial virus infected human HeLa cells by trypan blue exclusion method; assay type: cell-based; details: hela; outline: as §2
# [10] = tested on: Vero; assay: (§6) Cytotoxicity against Human coxsackievirus B4 infected african green monkey Vero cells by trypan blue exclusion method; assay type: cell-based; details: chlorocebus sabaeus, vero; outline: as §2
# [11] = tested on: MDCK; assay: Cytotoxicity against Influenza B virus infected MDCK cells by trypan blue exclusion method; assay type: cell-based, Canis lupus familiaris; details: dog
# [12] = tested on: Influenza A virus; assay: Antiviral activity against Influenza A virus H1N1 infected in MDCK cells assessed as protection from virus-induced cytopathogenicity after 6 to 7 days by MTT assay; assay type: functional, organism-based
# [13] = tested on: HEL; assay: (§7) Cytotoxicity against Vaccinia virus infected HEL cells by trypan blue exclusion method; assay type: cell-based; details: human, hel; outline: as §2
# [14] = tested on: HeLa; assay: (§8) Cytotoxicity against Human coxsackievirus B4 infected human HeLa cells by trypan blue exclusion method; assay type: cell-based; details: hela; outline: as §2
# [15] = tested on: Human alphaherpesvirus 1; assay: Antiviral activity against acyclovir-sensitive Herpes simplex virus 1 KOS infected in HEL cells assessed as protection from virus-induced cytopathogenicity after 2 to 3 days by MTT assay; assay type: functional, organism-based; details: Human alphaherpesvirus 1, KOS
# [16] = tested on: Human alphaherpesvirus 2; assay: Antiviral activity against Herpes simplex virus 2 G infected in HEL cells assessed as protection from virus-induced cytopathogenicity after 2 to 3 days by MTT assay; assay type: functional, organism-based; details: Human alphaherpesvirus 2, strain G
# [17] = tested on: HEL; assay: (§9) Cytotoxicity against VSV infected HEL cells by trypan blue exclusion method; assay type: cell-based; details: human, hel; outline: as §2
# [18] = tested on: Vero; assay: (§10) Cytotoxicity against Sindbis virus infected african green monkey Vero cells by trypan blue exclusion method; assay type: cell-based; details: chlorocebus sabaeus, vero; outline: as §2
# [19] = tested on: Human alphaherpesvirus 1; assay: Antiviral activity against Herpes simplex virus 1 KOS infected in HEL cells assessed as protection from virus-induced cytopathogenicity after 2 to 3 days by MTT assay; assay type: functional, organism-based; details: Human alphaherpesvirus 1, KOS
# [20] = tested on: Mammalian orthoreovirus 1; assay: Antiviral activity against Reovirus 1 infected in african green monkey Vero cells assessed as protection from virus-induced cytopathogenicity after 6 to 7 days by MTT assay; assay type: functional, organism-based; details: Mammalian orthoreovirus 1, Vero
# [21] = tested on: Felid alphaherpesvirus 1; assay: Antiviral activity against Feline herpesvirus infected in cat CRFK cells assessed as protection from virus-induced cytopathogenicity by MTT assay; assay type: functional, organism-based; details: Felid alphaherpesvirus 1, CRFK
# [22] = tested on: Punta Toro virus; assay: Antiviral activity against Punta Toro virus infected in african green monkey Vero cells assessed as protection from virus-induced cytopathogenicity by MTT assay; assay type: functional, organism-based
# [23] = tested on: Coxsackievirus B4; assay: Antiviral activity against Human coxsackievirus B4 infected in human HeLa cells assessed as protection from virus-induced cytopathogenicity after 2 days by MTT assay; assay type: functional, organism-based; details: Enterovirus B, 48 h
# [24] = Cytotoxicity against Feline coronavirus infected cat CRFK cells by trypan blue exclusion method; assay type: cell-based, Felis catus; details: crfk; outline: as §2
# [25] = tested on: Proteus mirabilis; assay: Antibacterial activity against Proteus mirabilis after 24 hrs by broth microdilution method; assay type: functional; details: Proteus mirabilis, 24 h; read-out: MIC
# Outline: (§11)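 Clinical isolates. Each dilution received 100 μl of 0.5 McFarland fresh culture. Solvent (DMSO), growth and standard controls were included. Tubes were incubated at 37 °C for 24 h. MIC is the highest dilution showing no turbidity. Tests were run in triplicate, with at least two repetitions.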
# [26] = tested on: HeLa; assay: (§12) Cytotoxicity against VSV infected human HeLa cells by trypan blue exclusion method; assay type: cell-based; details: hela; outline: as §2
# [27] = tested on: Vero; assay: (§13) Cytotoxicity against Reovirus 1 infected african green monkey Vero cells by trypan blue exclusion method; assay type: cell-based; details: chlorocebus sabaeus, vero; outline: as §2
# [28] = tested on: MDCK; assay: Cytotoxicity against Influenza A virus subtype H1N1 infected MDCK cells by trypan blue exclusion method; assay type: cell-based, Canis lupus familiaris; details: dog
# [29] = tested on: Coxsackievirus B4; assay: Antiviral activity against Human coxsackievirus B4 infected in african green monkey Vero cells assessed as protection from virus-induced cytopathogenicity after 2 days by MTT assay; assay type: functional, organism-based; details: Enterovirus B, 48 h
# [30] = tested on: Influenza B virus; assay: Antiviral activity against Influenza B virus infected in MDCK cells assessed as protection from virus-induced cytopathogenicity after 6 to 7 days by MTT assay; assay type: functional, organism-based
# [31] = tested on: Influenza A virus; assay: Antiviral activity against Influenza A virus H3N2 infected in MDCK cells assessed as protection from virus-induced cytopathogenicity after 6 to 7 days by MTT assay; assay type: functional, organism-based
# [32] = tested on: HEL; assay: (§14) Cytotoxicity against Herpes simplex virus 1 KOS infected HEL cells by trypan blue exclusion method; assay type: cell-based; details: human, hel; outline: as §2
# [33] = tested on: Human respirovirus 3; assay: Antiviral activity against PIV 3 infected in african green monkey Vero cells assessed as protection from virus-induced cytopathogenicity after 6 to 7 days by MTT assay; assay type: functional, organism-based; details: Human respirovirus 3, Vero
# [34] = Cytotoxicity against Feline herpesvirus infected cat CRFK cells by trypan blue exclusion method; assay type: cell-based, Felis catus; details: crfk; outline: as §2
# [35] = tested on: Streptococcus viridans; assay: Antibacterial activity against Streptococcus viridans after 24 hrs by broth microdilution method; assay type: functional; details: Streptococcus viridans, 24 h; read-out: MIC; outline: as §11
# [36] = tested on: Feline coronavirus; assay: Antiviral activity against Feline coronavirus infected in cat CRFK cells assessed as protection from virus-induced cytopathogenicity by MTT assay; assay type: functional, organism-based; details: Alphacoronavirus 1, CRFK
# [37] = as §1; assay type: cell-based; details: chlorocebus sabaeus, Vero cells infected with PIV 3; outline: as §2
# [38] = as §3; assay type: cell-based; details: human, HEL cells infected with herpes simplex virus 2 G; outline: as §2
# [39] = as §4; assay type: cell-based; details: chlorocebus sabaeus, Vero cells infected with Punta Toro virus; outline: as §2
# [40] = as §5; assay type: cell-based; details: HeLa cells infected with respiratory syncytial virus; outline: as §2
# [41] = as §6; assay type: cell-based; details: chlorocebus sabaeus, Vero cells infected with human coxsackievirus B4; outline: as §2
# [42] = as §7; assay type: cell-based; details: human, HEL cells infected with vaccinia virus; outline: as §2
# [43] = as §8; assay type: cell-based; details: HeLa cells infected with human coxsackievirus B4; outline: as §2
# [44] = as §9; assay type: cell-based; details: human, HEL cells infected with VSV; outline: as §2
# [45] = as §10; assay type: cell-based; details: chlorocebus sabaeus, Vero cells infected with Sindbis virus; outline: as §2
# [46] = tested on: Vesicular stomatitis virus; assay: Antiviral activity against VSV infected in HEL cells assessed as protection from virus-induced cytopathogenicity after 1 to 2 days by MTT assay; assay type: functional, organism-based
# [47] = as §12; assay type: cell-based; details: HeLa cells infected with VSV; outline: as §2
# [48] = as §13; assay type: cell-based; details: chlorocebus sabaeus, Vero cells infected with reovirus 1; outline: as §2
# [49] = as §14; assay type: cell-based; details: human, HEL cells infected with herpes simplex virus 1 KOS; outline: as §2
smiles,measurement,setting,value
COc1cc(/C=C/C(=O)CC(=O)/C=C/c2ccc(O)c(OC)c2)ccc1O [CURCUMIN],CC50,[1],54 nM
same,EC50,[2],> 10 nM
same,CC50,[3],> 2 nM
same,EC50,[4],> 10 nM
same,CC50,[5],> 2 nM
same,CC50,[6],> 92 nM
same,CC50,[7],54 nM
same,EC50,[8],> 10 nM
same,CC50,[9],≥ 10 nM
same,CC50,[10],54 nM
same,CC50,[11],> 92 nM
same,EC50,[12],> 271 nM
same,CC50,[13],> 2 nM
same,CC50,[14],≥ 10 nM
same,EC50,[15],10 nM
same,EC50,[16],10 nM
same,CC50,[17],> 2 nM
same,CC50,[18],54 nM
same,EC50,[19],> 10 nM
same,EC50,[20],> 10 nM
same,EC50,[21],> 271 nM
same,EC50,[22],> 10 nM
same,EC50,[23],> 10 nM
same,CC50,[24],> 271 nM
same,MIC,[25],1.23 µM
same,CC50,[26],≥ 10 nM
same,CC50,[27],54 nM
same,CC50,[28],> 92 nM
same,EC50,[29],> 10 nM
same,EC50,[30],> 271 nM
same,EC50,[31],> 271 nM
same,CC50,[32],≥ 10 nM
same,EC50,[33],> 10 nM
same,CC50,[34],> 271 nM
same,MIC,[35],2.47 µM
same,EC50,[36],> 271 nM
NC(=O)c1ncn([C@@H]2O[C@H](CO)[C@@H](O)[C@H]2O)n1 [RIBAVIRIN],CC50,[37],> 250000 nM
same,EC50,[2],111000 nM
same,CC50,[38],> 250000 nM
same,EC50,[4],30000 nM
same,CC50,[39],> 250000 nM
same,CC50,[40],> 250000 nM
same,CC50,[41],> 250000 nM
same,EC50,[12],7000 nM
same,CC50,[42],> 250000 nM
same,CC50,[43],> 250000 nM
same,EC50,[15],125000 nM
same,EC50,[16],50000 nM
same,CC50,[44],> 250000 nM
same,CC50,[45],> 250000 nM
same,EC50,[19],10000 nM
same,EC50,[46],> 250000 nM
same,EC50,[23],30000 nM
same,CC50,[47],> 250000 nM
same,CC50,[48],> 250000 nM
same,EC50,[29],> 250000 nM
same,CC50,[49],> 250000 nM
same,EC50,[33],95000 nM
